From ChEMBL document CHEMBL4699596, “Therapeutic Targeting of MMP-12 for the Treatment of Chronic Obstructive Pulmonary Disease” (J Med Chem, 2020) come the findings set out here.

Active and inactive are the calls of the source. The rule behind the calls is not given here.

For series [1], the target named is T1, Macrophage metalloelastase (Homo sapiens, UniProt P39900). The experiment in a line: Inhibition of recombinant human MMP12 catalytic domain (Gly106 to Gly263 residues) expressed in Escherichia coli BL21 Codon Plus cells using 5-FAM/QXL520 FRET peptide as substrate preincubated for 15 mins followed by substrate addition and measured at 3 mins interval for 60 mins by fluorescence assay.
Target sequence in this assay (P39900 whole entry, the tested form may be a part): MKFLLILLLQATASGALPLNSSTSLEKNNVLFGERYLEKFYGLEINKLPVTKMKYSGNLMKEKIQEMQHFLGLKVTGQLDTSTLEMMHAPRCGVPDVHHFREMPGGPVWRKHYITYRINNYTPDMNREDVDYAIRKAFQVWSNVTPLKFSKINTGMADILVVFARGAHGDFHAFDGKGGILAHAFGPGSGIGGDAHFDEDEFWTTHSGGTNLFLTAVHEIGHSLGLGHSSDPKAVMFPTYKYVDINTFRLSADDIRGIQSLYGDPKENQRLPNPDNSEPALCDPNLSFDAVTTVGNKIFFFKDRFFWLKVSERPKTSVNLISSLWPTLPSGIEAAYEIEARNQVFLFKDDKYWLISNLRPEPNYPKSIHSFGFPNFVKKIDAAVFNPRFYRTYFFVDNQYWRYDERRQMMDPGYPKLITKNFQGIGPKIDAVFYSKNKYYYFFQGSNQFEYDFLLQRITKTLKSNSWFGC

For series [2], the target named is T1, Macrophage metalloelastase. Description: Potency index, ratio of MMP408 IC50 to test compound IC50 for inhibition of recombinant human MMP12 catalytic domain (Gly106 to Gly263 residues) expressed in Escherichia coli BL21 Codon Plus cells.
Target sequence in this assay (P39900 106-470 limits assumed): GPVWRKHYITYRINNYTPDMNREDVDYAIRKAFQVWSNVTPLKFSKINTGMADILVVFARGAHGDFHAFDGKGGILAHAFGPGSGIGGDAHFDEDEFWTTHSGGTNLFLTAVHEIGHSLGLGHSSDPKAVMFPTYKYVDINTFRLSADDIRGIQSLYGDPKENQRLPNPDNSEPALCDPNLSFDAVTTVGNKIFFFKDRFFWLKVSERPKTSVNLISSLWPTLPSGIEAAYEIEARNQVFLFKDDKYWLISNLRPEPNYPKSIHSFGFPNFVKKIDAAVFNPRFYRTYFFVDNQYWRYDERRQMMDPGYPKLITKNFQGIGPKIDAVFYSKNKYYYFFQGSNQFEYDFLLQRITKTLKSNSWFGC
The target in series [3] is T2, Interstitial collagenase (Homo sapiens) (UniProt P03956).
T2 sequence (whole entry): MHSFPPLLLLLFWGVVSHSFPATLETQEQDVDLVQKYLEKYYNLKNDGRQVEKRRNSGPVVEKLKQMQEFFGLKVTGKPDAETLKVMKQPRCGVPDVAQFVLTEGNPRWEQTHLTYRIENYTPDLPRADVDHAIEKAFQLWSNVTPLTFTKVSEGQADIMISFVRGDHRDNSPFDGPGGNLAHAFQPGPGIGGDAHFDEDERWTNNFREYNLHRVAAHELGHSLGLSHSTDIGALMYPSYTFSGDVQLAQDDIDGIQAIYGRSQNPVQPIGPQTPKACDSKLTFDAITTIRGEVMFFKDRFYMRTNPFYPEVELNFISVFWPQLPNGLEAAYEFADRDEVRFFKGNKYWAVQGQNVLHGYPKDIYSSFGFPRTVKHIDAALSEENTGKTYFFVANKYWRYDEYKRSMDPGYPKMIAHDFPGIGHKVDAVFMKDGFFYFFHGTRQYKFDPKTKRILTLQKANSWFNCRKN
Description: Inhibition of recombinant human 6His-tagged MMP1 catalytic domain (106 to 261 residues) expressed in Escherichia coli at 4 to 25 nM using 5-FAM/QXL520 FRET peptide as substrate preincubated for 15 mins followed by substrate addition and measured at 3 mins interval for 60 mins by fluorescence assay. To be noted: dose nM 4-25, time 75.0 min. Summed up:
(§1)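 Catalytic domains, 10 ng enzyme, preincubated with inhibitor 15 min at RT. FRET substrate (SensoLyte 520 kit) then added, fluorescence read every 3 min for 60 min. Inhibitors at 25 nM or 4 nM; percent inhibition reported.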

Series [4] deals with Matrix metalloproteinase-9 (Homo sapiens) (UniProt P14780). The experiment in a line: Inhibition of recombinant human 6His-tagged MMP9 catalytic domain (112 to 445 residues) expressed in Escherichia coli at 4 to 25 nM using 5-FAM/QXL520 FRET peptide as substrate preincubated for 15 mins followed by substrate addition and measured at 3 mins interval for 60 mins by fluorescence assay. Conditions: dose nM 4-25, time 75.0 min. The method, boiled down:
as §1

The target of series [5] is Collagenase 3 (Homo sapiens) (UniProt P45452). Description: Inhibition of recombinant human 6His-tagged MMP13 catalytic domain (104 to 274 residues) expressed in Escherichia coli at 4 to 25 nM using 5-FAM/QXL520 FRET peptide as substrate preincubated for 15 mins followed by substrate addition and measured at 3 mins interval for 60 mins by fluorescence assay. To be noted: dose nM 4-25, time 75.0 min. Summed up:
as §1

The target in series [6] is Matrix metalloproteinase-14 (Homo sapiens) (UniProt P50281). Description: Inhibition of recombinant human His-tagged MMP14 expressed in Escherichia coli at 4 to 25 nM using 5-FAM/QXL520 FRET peptide as substrate preincubated for 15 mins followed by substrate addition and measured at 3 mins interval for 60 mins by fluorescence assay. Conditions: dose nM 4-25, time 75.0 min. The method, boiled down:
as §1

Series [7] addresses Stromelysin-1 (Homo sapiens) (UniProt P08254). Description: Inhibition of recombinant human His-tagged MMP3 catalytic domain (Pro19 to Glu271 residues) expressed in Escherichia coli at 4 to 25 nM using 5-FAM/QXL520 FRET peptide as substrate preincubated for 15 mins followed by substrate addition and measured at 3 mins interval for 60 mins by fluorescence assay. To be noted: dose nM 4-25, time 75.0 min. Summed up:
as §1

A short description of series [8]: Cmax in Balb/c mouse at 30 mg/kg, ip by LC-MS/MS analysis. The class given is ADME, organism-based. Conditions: in vivo. Also noted: route intraperitoneal, dose 30 mg/kg. The method, boiled down:
(§2)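 Single i.p. dose of 30 mg/kg to 5 Balb-C mice (22–26 g) in 10% DMSO, 40% PEG400, 10% (2-hydroxypropyl)-β-cyclodextrin in PBS. Retro-orbital blood taken at 30 min, 1, 2, 4, 8 and 24 h. Plasma drug measured by extraction and LC/MS against a calibration curve of purified agent.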

Series [9] can be described thus: Ratio of Cmax in Balb/c mouse at 30 mg/kg, ip to IC90 for inhibition of recombinant human MMP12 catalytic domain (Gly106 to Gly263 residues) expressed in Escherichia coli BL21 Codon Plus cells. The class given is organism-based. Conditions: in vivo.
Series [10] is described as follows: Tmax in Balb/c mouse at 30 mg/kg, ip by LC-MS/MS analysis. The class given is ADME, organism-based. Conditions: in vivo. The method, boiled down:
as §2

A short description of series [11]: Half life in Balb/c mouse at 30 mg/kg, ip by LC-MS/MS analysis. Format: ADME, organism-based. Conditions: in vivo. The method, boiled down: as §2
Series [12] concerns Mus musculus. The experiment in a line: Protection against porcine elastase-induced emphysema in ip dosed C57BL/6 mouse model assessed as effect on total BALF cellularity/influx administered once daily for 7 days measured 21 days post initial elastase instillation. The class given is functional, organism-based. To be noted: time 19.0 day. Summed up: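 Same elastase and dosing scheme as line 10 (C57BL/6, intranasal 0.9 U PPE, daily i.p. for 7 days from day 2). At day 21 BAL cell pellet taken up in 200 μl PBS and counted on a hemocytometer. Cytospin differentials of 300 cells per slide. Two-way ANOVA with Tukey post-hoc.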

Series [13] deals with Mus musculus. The experiment in a line: Protection against porcine elastase-induced emphysema in ip dosed C57BL/6 mouse model assessed as decrease in emphysema-like pathology administered once daily for 7 days measured 21 days post initial elastase instillation by H and E staining based light microscopic analysis. The class given is functional, organism-based. To be noted: time 19.0 day. Summed up:
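Male and female C57BL/6 mice, 6–8 weeks, given one intranasal dose of 0.9 U porcine pancreatic elastase in 50 μl PBS (saline controls). From day 2, daily i.p. vehicle or inhibitor for 7 days. At day 21 lungs formalin-inflated at 20 cm pressure, paraffin-embedded, H&E-stained and imaged at 10x. Mean linear intercept = line length/alveolar wall intersections. Two-way ANOVA with Tukey.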

Chain of Stromelysin-1 (Homo sapiens) (P08254 100-477 limits assumed): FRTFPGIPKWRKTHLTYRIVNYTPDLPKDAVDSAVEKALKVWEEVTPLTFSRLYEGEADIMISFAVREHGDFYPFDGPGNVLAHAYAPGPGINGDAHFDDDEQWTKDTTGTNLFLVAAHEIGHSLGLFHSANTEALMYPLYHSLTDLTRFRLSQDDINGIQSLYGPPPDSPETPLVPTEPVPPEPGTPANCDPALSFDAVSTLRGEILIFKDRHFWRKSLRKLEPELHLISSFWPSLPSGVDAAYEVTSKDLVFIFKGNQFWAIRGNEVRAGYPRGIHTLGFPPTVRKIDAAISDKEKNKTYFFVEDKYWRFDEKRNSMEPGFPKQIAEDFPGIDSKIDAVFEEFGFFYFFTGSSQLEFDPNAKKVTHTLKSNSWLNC
Chain of Matrix metalloproteinase-9 (Homo sapiens) (P14780 whole entry, the tested form may be a part): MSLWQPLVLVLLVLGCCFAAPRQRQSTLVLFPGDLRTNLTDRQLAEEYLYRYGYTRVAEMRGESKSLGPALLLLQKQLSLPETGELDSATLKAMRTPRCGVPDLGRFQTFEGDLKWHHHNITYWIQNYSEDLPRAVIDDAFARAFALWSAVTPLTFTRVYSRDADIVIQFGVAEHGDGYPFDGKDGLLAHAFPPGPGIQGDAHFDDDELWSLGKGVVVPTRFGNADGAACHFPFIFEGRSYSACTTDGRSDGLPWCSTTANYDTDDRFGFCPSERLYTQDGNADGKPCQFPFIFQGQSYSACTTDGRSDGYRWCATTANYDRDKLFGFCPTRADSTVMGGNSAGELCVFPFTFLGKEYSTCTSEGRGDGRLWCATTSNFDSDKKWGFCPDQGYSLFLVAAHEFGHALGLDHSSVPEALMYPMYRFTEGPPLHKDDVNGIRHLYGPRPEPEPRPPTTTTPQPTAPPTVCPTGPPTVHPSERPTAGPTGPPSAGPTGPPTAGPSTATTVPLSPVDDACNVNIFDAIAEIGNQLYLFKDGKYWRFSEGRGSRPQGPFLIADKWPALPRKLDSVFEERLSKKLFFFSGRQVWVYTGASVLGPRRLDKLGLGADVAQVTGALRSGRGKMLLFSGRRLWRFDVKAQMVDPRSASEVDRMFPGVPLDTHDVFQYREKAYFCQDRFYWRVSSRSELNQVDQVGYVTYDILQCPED

Take `COc1ccc(CC[C@@H](NC(=O)[C@H](CCCc2ccccc2)NC(=O)CN2CCOCC2)C(=O)N[C@H](Cc2ccc(C)cc2)C(=O)NO)cc1`: the IC50 (commonly the concentration needed to halve the response being measured) in series [1] is 4.5 nM. Moreover, the Ratio IC50 in series [2] is greater than 5. Further, the inhibition result in [3], in [4], in series [5] and in series [6] was “inactive” throughout. Moreover, the inhibition result in series [7] was “Active”. Also, in [8], the concentration peaked (Cmax) at 580 nM. Moreover, the Ratio in [9] is recorded as greater than 20. For the same molecule, the Tmax (as a rule, the time from dosing to the highest level) in series [10] stood at 2 h. Besides, the half-life (commonly how long it takes for the measured level to halve) in series [11] was 5 h. The outcome in the series with Mus musculus [12] was inactive. Moreover, the result with Mus musculus [13] was Active.
